Results: ChEMBL document CHEMBL3872208, “Synthesis and pharmacological characterization of novel N-(trans-4-(2-(4-(benzo[d]isothiazol-3-yl)piperazin-1-yl)ethyl)cyclohexyl)amides as potential multireceptor atypical antipsychotics” (Eur J Med Chem, 2016)

How the values were obtained:
[1] = molecular target: 5-hydroxytryptamine receptor 2A (Homo sapiens, UniProt P28223); test: Displacement of [3H]ketanserin from recombinant human 5-HT2A receptor expressed in HEK293 cell membranes after 60 mins by scintillation counting method
[2] = Ratio of AUC (0 to t) in Sprague-Dawley rat brain to plasma at 2 mg/kg, po; format: ADME, organism-based; conditions: brain and plasma, read-out: Ratio AUC
Procedure, shortened: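 Male Sprague-Dawley rats given the test compound once orally at 2.0 mg/kg. Vehicle was 5% DMSO, 10% Solutol HS 15 and 85% PBS. Heparinized blood sampled at 5, 15, 30 min and 1, 2, 4, 8, 24 h after dosing; brain concentrations also measured (ng/g). Ratio is brain AUC0-t over plasma AUC0-t.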

[3] = molecular target: T1, Muscarinic acetylcholine receptor M1 (Homo sapiens, UniProt P11229); test: Displacement of [3H]pirenzepine from recombinant human M1 receptor expressed in CHO cell membranes at 1 uM after 60 mins by scintillation counting method relative to control; conditions: CHO cell membranes expressing recombinant human M1 receptor, probe [3H]pirenzepine
T1 sequence (P11229 whole entry): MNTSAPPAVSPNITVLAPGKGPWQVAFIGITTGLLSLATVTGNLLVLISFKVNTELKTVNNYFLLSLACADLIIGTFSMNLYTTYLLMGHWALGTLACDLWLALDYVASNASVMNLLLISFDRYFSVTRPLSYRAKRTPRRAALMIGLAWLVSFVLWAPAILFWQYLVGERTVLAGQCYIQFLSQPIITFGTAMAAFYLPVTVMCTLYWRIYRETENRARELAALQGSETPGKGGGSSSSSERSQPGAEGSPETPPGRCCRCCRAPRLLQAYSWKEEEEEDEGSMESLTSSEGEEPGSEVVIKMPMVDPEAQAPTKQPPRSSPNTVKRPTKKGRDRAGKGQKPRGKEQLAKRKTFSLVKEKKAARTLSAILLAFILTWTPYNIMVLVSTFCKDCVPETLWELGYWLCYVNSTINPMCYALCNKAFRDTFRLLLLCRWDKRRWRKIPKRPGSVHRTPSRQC
Procedure, shortened: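 Nonspecific binding defined with […]. Filtered on PEI-soaked GF/B and scintillation counted. Expressed as percent inhibition of control specific binding at a single test concentration.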

[4] = Cmax in Sprague-Dawley rat plasma at 2.0 mg/kg, po administered as single dose by LC-MS/MS analysis; format: ADME, organism-based; parameters: dose 2 mg/kg, route oral
Procedure, shortened: (§1)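 Male SD rats, single dose: 0.5 mg/kg i.v. or 2.0 mg/kg p.o. Vehicle is 5% DMSO, 10% Solutol HS 15 and 85% PBS. Heparinized blood is sampled at 5, 15 and 30 min and at 1, 2, 4, 8 and 24 h after dosing. Plasma is reported in ng/mL and brain in ng/g. F is derived from the p.o. and i.v. arms.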

[5] = Oral bioavailability in Sprague-Dawley rat brain at 2 mg/kg administered as single dose by LC-MS/MS analysis; format: ADME, organism-based; procedure, shortened: as §1
D(2) dopamine receptor [6] = molecular target: T2, D(2) dopamine receptor (Homo sapiens, UniProt P14416); test: Antagonistic activity at D2 receptor (unknown origin) expressed in CHOK1 cells co-expressing G-alpha 15 assessed as inhibition of dopamine-induced calcium flux by fluo-4 dye based FLIPR assay; format: functional, cell-based, CHO-K1
[7] = molecular target: Voltage-gated inwardly rectifying potassium channel KCNH2 (Homo sapiens, UniProt Q12809)
Rattus norvegicus = test: Toxicity in Sprague-Dawley rat assessed as cataleptogenic effect by measuring time spent in cataleptic position at 1 to 10 mg/kg, po measured after 0.5 to 2 hrs; format: organism-based; conditions: in vivo
Procedure, shortened: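 Male SD rats (180–250 g, n = 7) dosed orally at 1.0, 3.0 or 10.0 mg/kg. Forepaws placed on a bar 0.9 cm in diameter, 11 cm high, at 30, 60 and 120 min after dosing. Time held is expressed as a percentage of the 60 s maximum (mean ± SEM).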

[8] = molecular target: T3, 5-hydroxytryptamine receptor 1A (Homo sapiens, UniProt P08908); test: Displacement of [3H]8-OH-DPAT from recombinant human 5-HT1A receptor expressed in HEK293 cell membranes after 60 mins by scintillation counting method
T3 sequence (P08908 whole entry): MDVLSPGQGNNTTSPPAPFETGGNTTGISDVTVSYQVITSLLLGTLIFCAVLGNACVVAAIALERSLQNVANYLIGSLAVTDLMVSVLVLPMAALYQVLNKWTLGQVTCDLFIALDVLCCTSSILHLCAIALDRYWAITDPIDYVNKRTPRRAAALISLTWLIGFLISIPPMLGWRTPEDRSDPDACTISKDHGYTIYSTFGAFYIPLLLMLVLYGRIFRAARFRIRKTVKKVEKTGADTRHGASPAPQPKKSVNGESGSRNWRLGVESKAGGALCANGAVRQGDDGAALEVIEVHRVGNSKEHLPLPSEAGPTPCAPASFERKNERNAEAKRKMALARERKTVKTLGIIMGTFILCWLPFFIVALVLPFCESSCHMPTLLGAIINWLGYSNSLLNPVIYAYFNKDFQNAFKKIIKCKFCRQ

[9] = AUC (0 to t) in Sprague-Dawley rat brain at 0.5 mg/kg, iv administered as single dose by LC-MS/MS analysis; format: ADME, organism-based; procedure, shortened: as §1
D(2) dopamine receptor [10] = molecular target: T2, D(2) dopamine receptor; test: Displacement of [3H]spiperone from recombinant human D2L receptor expressed in CHO cell membranes after 60 mins by scintillation counting method
[11] = AUC (0 to t) in Sprague-Dawley rat plasma at 2 mg/kg, po administered as single dose by LC-MS/MS analysis; format: ADME, organism-based; procedure, shortened: as §1
CHO = test: Selectivity ratio of Ki for displacement of [3H]spiperone from recombinant human D2L receptor expressed in CHO cell membranes to Ki for displacement of [3H]methyl-spiperone from recombinant human D3 receptor expressed in CHO cell membranes
Procedure, shortened: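 D2L binding: CHO membranes (16 µg protein) with 0.3 nM [3H]methyl-spiperone in 50 mM Tris-HCl pH 7.4, 120 mM NaCl, 10 mM MgCl2, 1 mM EDTA, with butaclamol for nonspecific binding. D3 binding: membranes (8 µg) with 0.3 nM [3H]methyl-spiperone in the same Tris buffer with 5 mM KCl, 5 mM MgCl2, 5 mM EDTA, with (+)butaclamol for nonspecific binding. Both run 60 min at 22 °C, then GF/B filtration. Ki by Cheng–Prusoff; ratio is D2 Ki/D3 Ki.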

[12] = molecular target: T3, 5-hydroxytryptamine receptor 1A; test: Antagonistic activity at 5-HT1A receptor (unknown origin) expressed in CHOK1 cells co-expressing G-alpha 15 assessed as inhibition of serotonin-induced calcium flux by Fluo-4 based FLIPR assay; format: functional, cell-based, CHO-K1
[13] = Cmax in Sprague-Dawley rat brain at 2 mg/kg, po administered as single dose by LC-MS/MS analysis; format: ADME, organism-based; parameters: dose 2 mg/kg, route oral; procedure, shortened: as §1

T2 sequence (P14416 whole entry): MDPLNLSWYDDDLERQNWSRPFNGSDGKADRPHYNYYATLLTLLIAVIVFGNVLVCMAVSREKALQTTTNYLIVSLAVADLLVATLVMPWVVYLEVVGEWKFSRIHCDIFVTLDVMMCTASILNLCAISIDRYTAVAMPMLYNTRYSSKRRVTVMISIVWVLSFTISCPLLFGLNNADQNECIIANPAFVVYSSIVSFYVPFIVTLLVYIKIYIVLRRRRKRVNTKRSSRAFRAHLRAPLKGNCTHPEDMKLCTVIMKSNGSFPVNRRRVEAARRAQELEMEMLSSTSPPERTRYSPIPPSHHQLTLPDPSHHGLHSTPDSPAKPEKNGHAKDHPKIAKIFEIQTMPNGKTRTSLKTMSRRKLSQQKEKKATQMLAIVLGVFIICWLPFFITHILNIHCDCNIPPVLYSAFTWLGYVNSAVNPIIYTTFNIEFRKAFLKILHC
Chain of 5-hydroxytryptamine receptor 2A (P28223 whole entry): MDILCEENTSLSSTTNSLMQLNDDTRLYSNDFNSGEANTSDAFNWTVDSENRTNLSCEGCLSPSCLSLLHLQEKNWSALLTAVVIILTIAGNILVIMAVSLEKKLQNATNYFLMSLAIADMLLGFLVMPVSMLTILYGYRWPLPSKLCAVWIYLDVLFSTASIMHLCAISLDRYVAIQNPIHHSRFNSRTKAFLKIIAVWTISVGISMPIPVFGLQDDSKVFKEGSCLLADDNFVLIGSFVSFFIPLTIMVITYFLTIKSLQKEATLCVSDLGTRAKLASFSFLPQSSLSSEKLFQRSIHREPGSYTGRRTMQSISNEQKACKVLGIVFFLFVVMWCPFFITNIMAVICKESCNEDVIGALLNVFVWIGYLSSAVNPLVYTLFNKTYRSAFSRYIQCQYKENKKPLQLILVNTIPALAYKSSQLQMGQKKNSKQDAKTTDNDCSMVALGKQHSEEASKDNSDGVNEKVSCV
Chain of Voltage-gated inwardly rectifying potassium channel KCNH2 (Q12809 whole entry): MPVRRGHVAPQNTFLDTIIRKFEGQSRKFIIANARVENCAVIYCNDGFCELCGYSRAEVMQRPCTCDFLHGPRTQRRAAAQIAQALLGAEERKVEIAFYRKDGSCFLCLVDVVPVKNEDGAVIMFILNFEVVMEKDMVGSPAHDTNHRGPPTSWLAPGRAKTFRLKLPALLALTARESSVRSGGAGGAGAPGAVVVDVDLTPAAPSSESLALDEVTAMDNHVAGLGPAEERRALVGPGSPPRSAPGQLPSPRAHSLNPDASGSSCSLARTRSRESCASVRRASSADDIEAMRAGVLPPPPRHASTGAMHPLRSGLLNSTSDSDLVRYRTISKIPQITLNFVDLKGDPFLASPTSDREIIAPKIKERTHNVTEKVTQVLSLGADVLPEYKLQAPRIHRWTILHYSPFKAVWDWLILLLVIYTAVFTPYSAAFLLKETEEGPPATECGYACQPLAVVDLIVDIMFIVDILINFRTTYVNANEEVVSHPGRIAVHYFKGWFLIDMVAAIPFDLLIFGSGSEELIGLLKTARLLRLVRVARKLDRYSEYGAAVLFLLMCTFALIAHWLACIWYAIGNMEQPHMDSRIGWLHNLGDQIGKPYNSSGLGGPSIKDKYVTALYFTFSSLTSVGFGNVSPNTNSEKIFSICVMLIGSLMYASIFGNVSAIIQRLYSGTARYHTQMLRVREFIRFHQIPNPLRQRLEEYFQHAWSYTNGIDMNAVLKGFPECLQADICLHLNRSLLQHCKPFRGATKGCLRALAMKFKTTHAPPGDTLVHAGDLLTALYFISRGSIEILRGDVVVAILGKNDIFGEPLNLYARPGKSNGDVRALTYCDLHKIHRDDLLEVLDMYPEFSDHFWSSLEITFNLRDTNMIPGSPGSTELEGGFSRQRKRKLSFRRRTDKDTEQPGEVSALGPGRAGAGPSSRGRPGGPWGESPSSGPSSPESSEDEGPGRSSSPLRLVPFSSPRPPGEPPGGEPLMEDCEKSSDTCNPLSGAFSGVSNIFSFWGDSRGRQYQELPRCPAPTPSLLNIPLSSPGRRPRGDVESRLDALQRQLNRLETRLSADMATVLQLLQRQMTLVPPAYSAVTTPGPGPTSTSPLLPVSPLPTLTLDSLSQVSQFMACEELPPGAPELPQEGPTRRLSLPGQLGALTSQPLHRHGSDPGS

## O=C(N[C@H]1CC[C@H](CCN2CCN(c3nsc4ccccc34)CC2)CC1)c1ccco1
[1]
  Ki: 0.23 nM
[2]
  Kp: 16.1
[3]
  inhibition at 1 h, 1 µM: 50.6%
[4]
  Cmax: 18.4 ng/mL
[5]
  bioavailability: 20.7%
D(2) dopamine receptor [6]
  IC50: 61.4 nM
[7]
  IC50: 2110 nM
Rattus norvegicus
  Activity: Non-Toxic
[8]
  Ki: 1.3 nM
[9]
  AUC(0-t): 1070 ng·h/mL
D(2) dopamine receptor [10]
  Ki: 2.9 nM
[11]
  AUC(0-t): 55 ng·h/mL
CHO
  Ratio Ki: 22.3
[12]
  IC50: 46.1 nM
[13]
  Cmax: 52.8 ng/mL
